Hits are enriched below; roughly 3% of the tested compounds scored in any of these assays.
Wnt act = Wnt/beta-catenin pathway activators, primary screen, cell-based, plate reader, single point; Wnt/beta-catenin reporter cell assay, activator; activation, % at 9.35 µM; actives 1.2% (n = 300,000); in the data active = activation above about 30%, passing the limit was not always enough; inconclusive = no clear call, values can overlap the other calls
NSD2 inh = NSD2 histone methyltransferase inhibitors, primary screen, biochemical, AlphaScreen, single concentration, set 2. Histone-lysine N-methyltransferase NSD2 (Homo sapiens), O96028. inhibition, % at 12.5 µM. NSD2 peptide methylation, 120 min. actives 0.54% (n = 310,000); in the data active = inhibition above about 50%
MITF act = activators of MITF-driven TRPM1 promoter reporter, primary screen, cell-based, SK-MEL-5, luciferase, single point | SK-MEL-5 TRPM1-promoter luciferase, 24 h; % of positive control, neutral wells = 0 | activation, % at 12.5 µM | actives 0.75% (n = 300,000) | AID 588334, 2011;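 active = mean activation of at least 80% with every replicate also reaching 80%; inconclusive = mean reaches 80% but some replicate falls short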
CASP6 VEID inh = human caspase-6 inhibitors, primary screen, biochemical, VEID-R110 fluorescence, single point, set 2; P55212; purified caspase-6, Z-VEID-R110 cleavage fluorescence; inhibition, % at 12.5 µM; actives 0.53% (n = 350,000);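 active = mean inhibition across replicates at least about 35%, with every replicate also reaching that limit, limit read from the data; inconclusive = only one of the two criteria met; inactive = neither criterion met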
esBAF inh = Bmi1 luciferase reporter increase in mESCs, primary screen, esBAF inhibitor project, mouse ES cells, Bmi1 luciferase knock-in, single point; 24 h; 100% = twice the neutral-well signal; reporter increase, % at 12.5 µM; actives 2% (n = 350,000); AID 602393, 2012; in the data active = activation above about 40%; inconclusive = no clear call, values can overlap the other calls;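 also: a rise in the Bmi1 reporter signal indicates esBAF inhibition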
Xi reactivation = activators of inactive X chromosome reactivation, primary screen, imaging, XiGFP fibroblasts, GFP high-content imaging, set 2; XiGFP mouse fibroblasts, % GFP-positive cells imaging, 3 d; cells co-treated with 5-aza-dC sensitizer; scaled so ellipticine positive control = 100%; activation, % at 7.58 µM; actives 0.055% (n = 360,000); AID 743238, 2013;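 active = mean normalized replicate activation at least 10% and every replicate at or above 10%; inconclusive = only one of the two criteria met; inactive = mean below 10% and not all replicates reach 10%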
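Schedule: 3 d treatment, 15 min room-temperature fixation; system: 68-5-11 XiGFP fibroblast line; buffer or medium: DMEM plus 5-aza-dC sensitizer; control set: ellipticine 6 µM positive control; compound: one concentration, pinned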
A number is an active result; i = inactive; ? = inconclusive; nt = no result given.

SMILES	Wnt act	NSD2 inh	MITF act	CASP6 VEID inh	esBAF inh	Xi reactivation
COc1ccccc1CN(C)C[C@H]1OCc2ccccc2-c2c(n(C)c3ccccc23)C(=O)N([C@H](C)CO)C[C@@H]1C	nt	nt	nt	nt	nt	i
C[C@H]1CN([C@@H](C)CO)C(=O)c2ccccc2-c2ccccc2CO[C@@H]1CN(C)S(=O)(=O)c1ccsc1	nt	nt	nt	nt	nt	i
Nc1c(-c2cccs2)cnc2c(-c3ccc(F)cc3)cnn12	54	i	i	i	i	i
CCOc1ccc(-c2csc(NC(=O)c3ccco3)n2)cc1	i	i	nt	i	58	i
CN(C)c1ccc(NC(=O)CN2CCc3ccccc3C2)cc1	i	i	i	i	44	i
Cc1cc(C(=O)N(C)CC2CCCN(CCc3ccc(F)cc3)C2)c(C)o1 (centres undefined)	i	i	i	i	i	i
Cc1nc(/C=C/c2ccccc2)cc(/C=C/c2ccccc2)n1	i	i	i	nt	i	nt
COC(=O)c1cn(CCNC(=O)[C@H](Cc2ccccc2)NS(=O)(=O)c2ccc(C)cc2)nn1	nt	nt	nt	i	nt	nt
CCOc1nc(NCc2ccco2)nc(Nc2ccccc2F)n1	nt	i	i	nt	67.5	nt
CCCC(=O)Nc1ccc2c(c1)C(=O)N(C)C[C@@H](OC)[C@H](C)CN(C(=O)Cc1ccccn1)[C@H](C)CO2	nt	nt	nt	nt	i	i
O=C(NCCCCc1ccccc1)c1cccc(NC(=O)C2CCC2)c1	i	nt	i	i	i	i
O=C1OCC2=Nc3cccc4cccc(c34)N12	i	i	nt	i	nt	i
Cc1ccc(NC(=O)NCC2CC2(Cl)Cl)cc1 (centres undefined)	i	i	i	nt	50	i
CN1C(=O)c2cc(NC(=O)C3CCCC3)ccc2OC[C@@H]2O[C@H](CC(=O)NCc3ccccc3F)CC[C@@H]21	nt	nt	nt	i	nt	i
CC(=NNc1nc2ccccc2o1)c1cc2ccccc2cn1	i	i	i	i	nt	72.9
CCn1ccc(C(=O)Nc2cccc(Cl)c2)n1	nt	i	i	i	nt	i
C/C(=N\NC(=O)c1ccco1)c1ccc(NC(=O)c2cccs2)cc1	39.3	i	i	nt	nt	i
O=C(Cc1ccc(Cl)cc1)Nc1ccc(N2CCN(C(=O)c3ccco3)CC2)cc1	i	i	nt	nt	i	nt
COCCN=C1Sc2nc3ccc(C)cc3cc2CN1Cc1ccco1	i	i	i	nt	54	nt
COc1ccc2nc(NC(=O)C3CCN(C(=O)c4ccco4)CC3)sc2c1	i	i	nt	i	53.4	i
CC(C(=O)N(C)C1CCS(=O)(=O)C1)N1C(=O)/C(=C/c2cccs2)SC1=S (centres undefined)	i	i	i	i	i	i
CC(C)NC(=O)N(C)C[C@@H]1OCCCC[C@H](C)Oc2ccc(NS(=O)(=O)c3ccc(Cl)cc3)cc2C(=O)N([C@@H](C)CO)C[C@@H]1C	nt	nt	nt	i	i	i
COc1ccc(C2CC(c3ccncc3)=NN2c2ccc(S(N)(=O)=O)cc2)cc1 (centres undefined)	i	nt	i	i	83	i
CCSc1nncn1/N=C/c1ccc(OC)c(OC)c1	i	i	nt	nt	i	nt
O=C(C1CCC1)N1CC[C@@H]2[C@H](CO)Nc3ccc(-c4cccc(F)c4)cc3[C@@H]21	nt	nt	nt	nt	i	i
SMILES	Wnt act	NSD2 inh	MITF act	CASP6 VEID inh	esBAF inh	Xi reactivation
O=C(CN1C(=O)S/C(=C\C=C\c2ccccc2)C1=O)Nc1ccc(C(=O)O)cc1	i	i	i	44.0	i	i
COc1cc(CNc2ccc3[nH]c(=O)[nH]c3c2)ccc1OCc1ccccc1C	i	i	i	i	47	i
CC(C)c1ccc2c(c1)C1(NN=C(c3ccccc3)S1)C(=O)N2 (centres undefined)	i	i	i	nt	87.4	nt
N#Cc1c(N)nc2c(c1N)CC(CO)O2 (centres undefined)	nt	i	i	nt	i	nt
N#C/C(=N\Nc1cccc(F)c1)C(=N)N1CCCCCC1	i	i	?	i	nt	i
O=C(NNCc1ccccc1)c1ccccn1	35.6	i	i	i	i	i
COc1ccc(Nc2nc3cc(-c4ccsc4)sc3c(=O)n2C)cc1OC	i	i	nt	i	i	i
Cc1nn(CC(=O)Nc2ccccn2)c(=O)c2ccccc12	i	i	i	i	i	nt
Cc1ccc(CSc2ncn(-c3ccccc3)n2)cc1	i	i	i	nt	i	nt
O=C([C@H]1[C@H](CO)[C@H]2Cn3c(ccc(-c4cccnc4)c3=O)[C@@H]1N2CCC(F)(F)F)N1CCCCC1	nt	nt	nt	i	i	i
COc1cccc(-c2nnc(NC(=O)c3ccco3)s2)c1	35	i	i	i	i	i
C[C@H](CO)N1C[C@H](C)[C@H](CN(C)Cc2ccc(C(=O)O)cc2)Oc2ncc(C#CCN(C)C)cc2C1=O	nt	nt	nt	i	i	i
Cc1ccccc1-c1noc(-c2cccs2)n1	i	nt	nt	i	54	i
Nc1c(-c2ccccc2)cnc2c(-c3ccccc3)cnn12	i	i	nt	i	i	i
O=C(Nc1ccccn1)c1ccc(=O)[nH]n1	nt	i	i	nt	nt	nt
CC(C)N1C(=O)S/C(=C\c2ccc(-c3ccc(Cl)c(C(=O)O)c3)o2)C1=O	i	i	nt	i	47.5	i
Cc1nc2cc(C(=O)NCCN3CCOCC3)ccc2n1-c1ccc(F)cc1F	nt	nt	i	nt	i	nt
O=C(N/N=C\c1ccc([N+](=O)[O-])o1)c1cncc(Br)c1	i	i	nt	39	nt	i
Cc1cc(NC(=O)CSc2nc3c(cc2C#N)CCCC3)no1	41	i	i	nt	nt	i
COc1ccccc1Cc1c(-c2cccc(Cl)c2)nc2ccc(Br)cn12	i	nt	nt	i	42	i
O=c1oc(CCCO)cc2ccc(/C=C/c3cccc([N+](=O)[O-])c3)cc12	?	nt	91.9	i	49.2	i
CC(C)C[C@@H](CSc1ccc(Br)cc1)N1CCN(C)CCC1=O	i	nt	81	i	44	i
COc1ccc(NC(=O)c2ccc(N3C(=O)C4CC=C(Cl)CC4C3=O)cc2)cc1 (centres undefined)	i	i	nt	i	i	i
CN(C)N=Nc1nc[nH]c1C(N)=O	i	nt	i	i	i	i
CCS(=O)(=O)N1CCCC(c2nc(-c3cccc(OC)c3)no2)C1 (centres undefined)	i	i	i	i	67	nt
Nn1c(SCC(=O)N2CCCC2)nnc1C1CCCCC1	i	i	nt	i	i	i
Cc1sc(NC(=O)Nc2ccccc2)c(C(N)=O)c1C	33	i	i	i	?	i
